Results as given in ChEMBL document CHEMBL1124344, “5-Piperazinylalkyl-2(3H)-oxazolones with neuroleptic activity” (J Med Chem, 1989).

Tests used:
Mus musculus [1] = assay: Anticonvulsant activity against electroshock-induced convulsions, after 5 hours of peroral administration in mouse; type: functional; details: po
Procedure, shortened: (§1)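 Compounds were dosed as bases suspended in arabic gum at 10 mL/kg orally, after an overnight fast, with vehicle controls. Protection meant no bilateral forepaw clonic seizures or head twitches (tryptamine), or no tonic hind-limb extension (the other two). ED50 is the dose protecting 50%, by probit analysis.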

Mus musculus [2] = assay: Inhibitory activity against tremorine-induced salivation, after 1 hour of peroral administration in mouse; type: functional; details: po
Procedure, shortened: (§2)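 Male mice fasted overnight, dosed orally with arabic gum suspension (10 mL/kg) 1 or 5 h before test, vehicle controls included. Tremorine 20 mg/kg ip given 1 h after compounds; central (tremor) and peripheral (salivation) parasympathetic signs recorded. ED50 = dose protecting 50% of animals, by probit analysis.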

Rattus norvegicus [3] = species: Rattus norvegicus; assay: Binding affinity against rat striatal membranes using [3H]spiroperidol as the radioligand after 15 min of incubation at 37 °C
dog (Canis familiaris) = assay: Antagonistic activity against apomorphine-induced emesis, after 5 hour of peroral administration in dogs; details: Canis lupus familiaris, po
Mus musculus [4] = assay: Activity of inclined screen in mouse, after 5 hour of peroral administration in mouse; type: functional; details: po
Procedure, shortened: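 Male mice dosed orally (arabic gum suspension, 10 mL/kg, fasted overnight) 1 or 5 h before testing. Placed for 1 h on a wire screen bent at 60° to the horizontal. Ataxic or miorelaxed mice slide off. ED50 is the dose at which 50% of mice fall, by probit analysis. Ten animals per dose, with vehicle controls.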

Mus musculus [5] = assay: Effect on skeletal muscle tone, after 5 hour of peroral administration in mouse; type: functional; details: Muscle tissue, po
Procedure, shortened: (§3)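 Male mice were placed for 1 h on a 60° inclined wire screen just after dosing and 4 h later. In a second test, trained mice hung by the forepaws from a horizontal 1.8 mm wire 15 cm up; normal mice touch it with a hind paw within 2 s and stay ≥1 min. ED50 is the dose making 50% fall. Dosing was oral in gum arabic suspension at 10 mL/kg after an overnight fast.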

Mus musculus [6] = assay: Lethal dose in mice by administered the compound intraperitoneally; type: functional; details: ip
Procedure, shortened: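 Acute toxicity tested in mice by the intraperitoneal route. LD50 is the dose killing 50% of treated mice, computed by Finney probit analysis; values are approximate.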

Mus musculus [7] = assay: Effect on skeletal muscle tone, after 1 hour of peroral administration in mouse; type: functional; details: Muscle tissue, po
Procedure, shortened: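 Male mice suspended by forepaws from a 1.8-mm wire stretched 15 cm above a plane. Trained normal mice touch the wire with a hind paw within 2 s (traction) and hang at least 1 min (suspension). Oral dosing 1 or 5 h before. ED50 is the dose making 50% of mice fall without traction and suspension.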

Mus musculus [8] = assay: Anticonvulsant activity against electroshock-induced convulsions, after 1 hour of peroral administration in mouse; type: functional; details: po
Procedure, shortened: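 Male mice given oral drug in arabic gum suspension (10 mL/kg) after overnight fast, then challenged by maximal electroshock. Protection means absence of tonic hind-limb extension. ED50 is the dose protecting 50% of mice, by probit analysis.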

Mus musculus [9] = assay: Inhibitory activity against tremorine-induced salivation, after 5 hour of peroral administration in mouse; details: po
Mus musculus [10] = assay: Contractile activity in skeletal muscles, after 5 hour of peroral administration in mouse; type: functional; details: Muscle tissue, po; procedure, shortened: as §3
Mus musculus [11] = assay: Inhibitory activity against tremorine-induced salivation, after 1 hour of peroral administration in mouse at a dose of 60 mg/kg; type: functional; details: route oral; procedure, shortened: as §2
Mus musculus [12] = assay: Inhibitory activity against tremorine-induced tremors, after 1 hour of peroral administration in mouse at a dose of 60 mg/kg; type: functional; details: route oral; procedure, shortened: as §2
Rattus norvegicus [13] = assay: Activity to evoke catalepsy in rats, by administering perorally; type: functional; details: po
Procedure, shortened: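 Rats fasted overnight and given oral doses in arabic gum suspension (10 mL/kg), 1 h before screening or 1 and 5 h before profile testing. Forelegs placed on a horizontal bar 7 cm high, three times at 5-min intervals. Immobility of at least 15 s counts as catalepsy. ED50 is the dose giving catalepsy in 50% of rats, by probit analysis. Parenthetical entries give the maximal dose and percent activity.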

Canis familiaris [14] = assay: Antagonistic activity against apomorphine-induced emesis, after 5 hour of peroral administration in dogs; type: functional; details: Canis lupus familiaris, po
Procedure, shortened: (§4)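 Male and female dogs pretreated orally, then challenged with apomorphine 0.3 mg/kg sc. Complete protection from vomiting for 30 min after apomorphine is the criterion. ED50 is the dose protecting 50% of dogs, per Janssen's method.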

Mus musculus [15] = assay: Anticonvulsant activity against electroshock-induced convulsions, after 1 hour of peroral administration in mouse at a dose of 40 mg/kg; type: functional; details: route oral; procedure, shortened: as §1
Mus musculus [16] = assay: Inhibitory activity against tremorine-induced tremors, after 5 hour of peroral administration in mouse at a dose of 60 mg/kg; type: functional; details: route oral; procedure, shortened: as §2
Rattus norvegicus [17] = assay: Inhibitory activity against norepinephrine-induced lethality, after 1 hour of peroral administration in rat; type: functional; details: po
Procedure, shortened: (§5)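 Rats (80–90 g) dosed orally (arabic gum, 10 mL/kg) 1 or 5 h before norepinephrine 0.5 mg/kg iv, which kills unprotected rats within 30 min. ED50 is the dose protecting 50% of rats from lethality, by probit analysis.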

Rattus norvegicus [18] = assay: Antagonistic activity against apomorphine-induced stereotypy in rats, by administering perorally; type: functional; details: po
Procedure, shortened: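 Male rats fasted overnight and given oral doses in arabic gum suspension (10 mL/kg) 1 h, or 1 and 5 h, before challenge. Apomorphine 3 mg/kg iv, with stereotypy observed 20 min later. ED50 is the dose inhibiting stereotypy in 50% of rats, per Janssen's method. Parenthetical entries give the maximal dose and percent activity.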

Rattus norvegicus [19] = assay: Inhibitory activity against norepinephrine-induced lethality, after 5 hour of peroral administration in rat; type: functional; details: po; procedure, shortened: as §5
Mus musculus [20] = assay: Inhibitory activity against tremorine-induced salivation, after 5 hour of peroral administration in mouse at a dose of 60 mg/kg; type: functional; details: route oral; procedure, shortened: as §2
Mus musculus [21] = assay: Inhibitory activity against tremorine-induced tremors, after 1 hour of peroral administration in mouse at dose 20 mg/kg; type: functional; details: route oral; procedure, shortened: as §2
Canis familiaris [22] = assay: Antagonistic activity against apomorphine-induced emesis, after 1 hr of peroral administration in dogs; type: functional; details: Canis lupus familiaris, po; procedure, shortened: as §4
Mus musculus [23] = assay: Inhibition against apomorphine-induced turning, after 5 hour of peroral administration in mouse; type: functional; details: po
Procedure, shortened: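 Mice were lesioned unilaterally with intranigrostriatal 6-hydroxydopamine (20 µg). At 7 days, strong contraversive turners 15 min after apomorphine 2 mg/kg ip were selected. A week later they were dosed orally and rechallenged. Fewer than six full rotations in 2 min counted as protection. ED50 is the dose protecting 50%.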

Dopamine receptor = assay: Binding affinity against rat striatal membranes using [3H]spiroperidol as the radioligand, after 15 min of incubation in vitro at 37 degree C; design: species or system Striatum, Membrane
Procedure, shortened: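 Crude rat striatal membranes were stored at –80 °C, then thawed and washed. They were incubated 15 min at 37 °C with drug (10⁻¹⁰ to 10⁻⁴ M), [3H]spiroperidol 0.5 nM, 1 μM pargyline and 0.1% ascorbic acid, then filtered, washed and counted. Nonspecific binding was defined with 1 μM haloperidol. IC50 was read from the displacement curve.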

Mus musculus [24] = assay: Inhibitory activity against tremorine-induced salivation, after 5 hour of peroral administration in mouse at dose of 60 mg/kg; type: functional; details: route oral; procedure, shortened: as §2
Mus musculus [25] = assay: Effect on skeletal muscle tone, after 1 hour of peroral administration in mouse at dose of 200 mg/kg; type: functional; details: Muscle tissue, route oral; procedure, shortened: as §3

Row | SMILES | ED50 (Mus musculus [1]) | ED50 (Mus musculus [2]) | IC50 (Rattus norvegicus [3]) | ED50 (Mus musculus [4]) | ED50 (Mus musculus [5]) | ED50 (Mus musculus [6]) | ED50 (Mus musculus [7]) | ED50 (Mus musculus [8]) | ED50 (Mus musculus [9]) | ED50 (Mus musculus [10]) | inhibition in vivo at 60 mg/kg (Mus musculus [11]) | inhibition in vivo at 60 mg/kg (Mus musculus [12]) | ED50 (Rattus norvegicus [13]) | ED50 (Canis familiaris [14]) | inhibition in vivo at 60 mg/kg (Mus musculus [16]) | ED50 (Rattus norvegicus [17]) | ED50 (Rattus norvegicus [18]) | ED50 (Rattus norvegicus [19]) | inhibition in vivo at 60 mg/kg (Mus musculus [20]) | ED50 (Canis familiaris [22]) | also measured
1 | CN(C)CCCN1c2ccccc2Sc2ccc(Cl)cc21 [CHLORPROMAZINE] | 10 mg/kg | 2.5 mg/kg | 180 nM | 7 mg/kg | 7.5 mg/kg | 2.7 mg/kg | 2.7 mg/kg | 19.2 mg/kg | 2 mg/kg | 10.3 mg/kg | – | – | – | – | – | – | – | – | – | – | ED50 (dog (Canis familiaris)): 7.5 mg/kg
2 | COc1ccccc1N1CCN(CCCC(=O)c2ccc(F)cc2)CC1 [FLUANISONE] | – | – | – | – | – | – | – | – | – | 50 mg/kg | 0% | 0% | 18 mg/kg | 8.6 mg/kg | 0% | 1.9 mg/kg | 63.2 mg/kg | 5.6 mg/kg | 0% | – | inhibition in vivo at 40 mg/kg (Mus musculus [15]): 0%
3 | O=C(CCCN1CCC(O)(c2ccc(Cl)cc2)CC1)c1ccc(F)cc1 [HALOPERIDOL] | 0.38 mg/kg | 4 mg/kg | 10 nM | 6.5 mg/kg | – | 0.23 mg/kg | 17.1 mg/kg | 1.9 mg/kg | 21.6 mg/kg | 15 mg/kg | – | – | – | – | – | – | – | – | – | – | inhibition in vivo at 20 mg/kg (Mus musculus [21]): 0%
4 | O=c1[nH]c(-c2ccc(F)cc2)c(CCN2CCN(c3cc(Cl)cc(Cl)c3)CC2)o1 [LODIPERONE] | – | – | – | – | – | – | – | – | – | 200 mg/kg | 0% | 0% | – | 2.5 mg/kg | 0% | – | – | – | 0% | 4 mg/kg | ED50 (Mus musculus [23]): 1 mg/kg; IC50 (Dopamine receptor): 68 nM
5 | COc1ccccc1N1CCN(CCc2oc(=O)[nH]c2-c2ccc(F)cc2)CC1 [ZOLOPERONE] | – | – | – | – | 75 mg/kg | – | – | – | – | 62.5 mg/kg | – | – | 55.6 mg/kg | 1.5 mg/kg | – | 3.2 mg/kg | 10.4 mg/kg | 8.2 mg/kg | – | 0.7 mg/kg | inhibition in vivo at 60 mg/kg (Mus musculus [24]): 0%; inhibition in vivo at 200 mg/kg (Mus musculus [25]): 0%; ED50 (Mus musculus [23]): 20 mg/kg; IC50 (Dopamine receptor): 250 nM
